Experimental data taken from ChEMBL document CHEMBL3232852, “Bexarotene prodrugs: targeting through cleavage by NQO1 (DT-diaphorase)” (Bioorg Med Chem Lett, 2014).

What was measured:
[1] = Activity of pig liver esterase at 5 uM after 180 mins; type: ADME, Sus scrofa; conditions: 3 h
In short: (§1)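 Porcine liver esterase at a final 76 µg/mL (1.3 U/mL) in tris buffer pH 7.4. Conjugates were incubated at 5 µM and monitored for ester cleavage and free bexarotene over 180 min and up to 24 h. Ethylbenzoate was the reference substrate at 100 µM.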

[2] = biological target: T1, NAD(P)H dehydrogenase [quinone] 1 (Homo sapiens, UniProt P15559); experiment: Prodrug conversion assessed as NQO1 (unknown origin)-mediated bexarotene formation at 5 uM by HPLC analysis in presence of 300 uM NADH followed by addition of NADH at 30 and 60 mins; type: ADME; conditions: 1 h
T1 sequence (P15559 whole entry): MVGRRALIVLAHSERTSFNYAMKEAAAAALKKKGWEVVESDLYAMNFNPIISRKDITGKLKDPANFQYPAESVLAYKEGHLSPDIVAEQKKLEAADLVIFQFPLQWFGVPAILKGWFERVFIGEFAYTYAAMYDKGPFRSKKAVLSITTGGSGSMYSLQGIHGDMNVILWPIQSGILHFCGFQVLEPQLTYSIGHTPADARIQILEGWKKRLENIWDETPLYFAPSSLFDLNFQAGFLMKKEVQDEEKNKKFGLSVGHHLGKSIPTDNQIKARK
In short: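 Same NQO1 incubation: 5 µM compound, 37 ± 1 °C, diaphorase 50 U/mL, 0.07% BSA and 300 µM NADH in tris pH 7.4. Extra NADH was added at 30 and 60 min to test cofactor depletion. Bexarotene formation was read by RP-18 HPLC, in triplicate.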

[3] = biological target: T1, NAD(P)H dehydrogenase [quinone] 1; experiment: Prodrug conversion assessed as NQO1 (unknown origin)-mediated bexarotene formation at 5 uM by HPLC analysis in presence of NADH; type: ADME
In short: (§2)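 DMSO stocks were diluted 100-fold with tris buffer, and compound (5 µM) was incubated at 37 ± 1 °C with or without diaphorase (NQO1, 50 U/mL). The mix held 0.07% BSA and 300 µM NADH in tris pH 7.4. Bexarotene release was followed by RP-18 HPLC (acetonitrile/water); incubations ran up to 24 h, in triplicate.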

[4] = biological target: T1, NAD(P)H dehydrogenase [quinone] 1; experiment: Prodrug conversion assessed as NQO1 (unknown origin)-mediated bexarotene formation at 5 uM after 4 to 24 hrs by HPLC analysis in presence of NADH; type: ADME; in short: as §2
[5] = Activity of pig liver esterase at 100 uM after 7 mins; type: ADME, Sus scrofa; in short: as §1

C=C(c1ccc(C(=O)OCc2c3c(n(C)c2C)C(=O)C=C(OC)C3=O)cc1)c1cc2c(cc1C)C(C)(C)CCC2(C)C
Drug metabolism [1]: metabolite_notdetected | Drug metabolism [2]: metabolite_notdetected

C=C(c1ccc(C(=O)OCc2c3c(n(C)c2C)C(=O)C(C)=C(OC)C3=O)cc1)c1cc2c(cc1C)C(C)(C)CCC2(C)C
Drug metabolism [3]: metabolite_detected | Drug metabolism [2]: metabolite_notdetected

C=C(c1ccc(C(=O)OCc2cn(C)c3c2C(=O)C(OC)=CC3=O)cc1)c1cc2c(cc1C)C(C)(C)CCC2(C)C
Drug metabolism [3]: metabolite_detected | Drug metabolism [2]: metabolite_notdetected

C=C(c1ccc(C(=O)OCc2c(C)c3c(n2C)C(=O)C=C(OC)C3=O)cc1)c1cc2c(cc1C)C(C)(C)CCC2(C)C
Drug metabolism [2]: metabolite_notdetected | Drug metabolism [4]: metabolite_notdetected

COC1=CC(=O)c2c(c(COc3ccc([N+](=O)[O-])c(C)c3)c(C)n2C)C1=O
Drug metabolism [3]: metabolite_detected

COC1=CC(=O)c2c(c(C)c(COc3ccc([N+](=O)[O-])c(C)c3)n2C)C1=O
Drug metabolism [3]: metabolite_detected

CCOC(=O)c1ccccc1 [ETHYL BENZOATE]
Drug metabolism [5]: metabolite_detected
